Source: ChEMBL document CHEMBL1125104, “Long-acting dihydropyridine calcium antagonists. 5. Synthesis and structure-activity relationships for a series of 2-[[(N-substituted-heterocyclyl)ethoxy]methyl]-1,4-dihydropyridine calcium antagonists” (J Med Chem, 1990)

Tests used:
[1] = species on record: Cavia porcellus; test: Concentration required to depress contraction in the Langendorff-perfused guinea pig heart; type: functional
Procedure, shortened: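 Langendorff-perfused guinea pig heart, in vitro. The negative inotropic effect is given as IC25, the concentration that depresses contraction by 25%.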

[2] = species on record: Rattus norvegicus; test: Concentration required to block Ca+2-induced contraction of K+ depolarized rat aorta; type: functional
Procedure, shortened: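 Isolated rat aorta depolarized with potassium; contraction triggered by added calcium. IC50 is the concentration that inhibits the calcium-induced contraction by 50%.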

[3] = […] of rat aorta to […] of guinea pig; type: functional
[4] = Half life of the compound
[5] = system: Canis familiaris; test: Coronary vasodilator activity in anesthetized dogs at the dose of 150 ug/kg (iv); type: functional, Canis lupus familiaris

Structure (SMILES)	pIC25 [1]	IC50 [2] [nM]	Selectivity index [3]	half-life [4] [min]	Decrease [5] [%]
CCOC(=O)c1cnnn1CCOCC1=NC(C)=C(C(=O)OC)C(c2ccccc2Cl)/C1=C(\O)OCC (stereo not given)	6.9	100	1.3	–	–
CCOC(=O)c1cn(CCOCC2=NC(C)=C(C(=O)OC)C(c3ccccc3Cl)/C2=C(\O)OCC)nn1 (stereo not given)	7	50.1	2	–	–
CCO/C(O)=C1\C(COCCn2c(C)nc(C)c2C)=NC(C)=C(C(=O)OC)C1c1ccccc1Cl (stereo not given)	7.5	5.01	6	–	–
CCO/C(O)=C1\C(COCCN2CC(=O)N(C)C2=O)=NC(C)=C(C(=O)OC)C1c1cccc(Cl)c1Cl (stereo not given)	7.2	–	–	10	50
CCO/C(O)=C1\C(COCCN2CC(=O)N=C2N)=NC(C)=C(C(=O)OC)C1c1ccccc1Cl (stereo not given)	6.1	20	40	–	–
CCO/C(O)=C1\C(COCCN2CC(=O)N=C2N)=NC(C)=C(C(=O)OC)C1c1cccc(Cl)c1Cl (stereo not given)	–	–	–	> 180	60
CCO/C(O)=C1\C(COCCn2ccnc2C)=NC(C)=C(C(=O)OC)C1c1ccccc1Cl (stereo not given)	7.8	2.51	6	–	–
CCO/C(O)=C1\C(COCCN2C(=O)CNC2=O)=NC(C)=C(C(=O)OC)C1c1ccccc1Cl (stereo not given)	6.8	31.6	5	–	–
CCO/C(O)=C1\C(COCCn2cnc3ccccc32)=NC(C)=C(C(=O)OC)C1c1ccccc1Cl (stereo not given)	7.2	20	3	–	–
CCO/C(O)=C1\C(COCCn2c(N)cnc2O)=NC(C)=C(C(=O)OC)C1c1ccccc1Cl (stereo not given)	6	158	6	–	–
CCOC(=O)C1=C(COCCN)NC(C)=C(C(=O)OC)C1c1ccccc1Cl (stereo not given) [AMLODIPINE]	7.2	7.94	8	–	–
CCO/C(O)=C1\C(COCCn2ccnn2)=NC(C)=C(C(=O)OC)C1c1ccccc1Cl (stereo not given)	7.3	15.8	3	–	–
CCO/C(O)=C1\C(COCCn2nncc2C(N)=O)=NC(C)=C(C(=O)OC)C1c1ccccc1Cl (stereo not given)	6.3	100	5	–	–
CCO/C(O)=C1\C(COCCN2CC(=O)N(C)C2=O)=NC(C)=C(C(=O)OC)C1c1ccccc1Cl (stereo not given)	6.4	25.1	16	–	–
CCO/C(O)=C1\C(COCCn2cc(C(N)=O)nn2)=NC(C)=C(C(=O)OC)C1c1cccc(Cl)c1Cl (stereo not given)	6.6	3.16	80	20	54
CCO/C(O)=C1\C(COCCN2CC(=O)NC2=O)=NC(C)=C(C(=O)OC)C1c1cccc(Cl)c1Cl (stereo not given)	7.1	3.16	25	30	65
CCO/C(O)=C1\C(COCCn2cc(C(N)=O)nn2)=NC(C)=C(C(=O)OC)C1c1ccccc1Cl (stereo not given)	<6	20	>50	–	–
CCO/C(O)=C1\C(COCCN2CC(=O)NC2=O)=NC(C)=C(C(=O)OC)C1c1ccccc1Cl (stereo not given)	6.3	20	25	–	–
CCO/C(O)=C1\C(COCCn2ccnn2)=NC(C)=C(C(=O)OC)C1c1cccc(Cl)c1Cl (stereo not given)	7.3	5.01	10	30	79
CCO/C(O)=C1\C(COCCn2cc(N)n(C)c2=O)=NC(C)=C(C(=O)OC)C1c1ccccc1Cl (stereo not given)	6.2	25.1	25	–	–
CCO/C(O)=C1\C(COCCn2nncc2C(N)=O)=NC(C)=C(C(=O)OC)C1c1cccc(Cl)c1Cl (stereo not given)	6.5	15.8	20	–	–
COC(=O)C1=C(C)NC(C)=C(C(=O)OC)C1c1ccccc1[N+](=O)[O-] [NIFEDIPINE]	7.5	–	8	36	77
CCO/C(O)=C1\C(COCCn2cc(N)nc2O)=NC(C)=C(C(=O)OC)C1c1ccccc1Cl (stereo not given)	<6	31.6	>32	–	–
